Screen size: about 360,000 compounds; about 1,400 (0.39%) were called active.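 The calls were made as follows: active = pattern-corrected inhibition above about 35%, with an unprinted fluorescence ratio check between 0.5 and 1.5 (limit read from the data, passing the limit was not always enough); inactive = the rest.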 The sample as a whole holds a higher share of actives than the screen did.

Chain of COP9 signalosome complex subunit 5 (Homo sapiens) (Q92905 whole entry, looked up, one chain of several): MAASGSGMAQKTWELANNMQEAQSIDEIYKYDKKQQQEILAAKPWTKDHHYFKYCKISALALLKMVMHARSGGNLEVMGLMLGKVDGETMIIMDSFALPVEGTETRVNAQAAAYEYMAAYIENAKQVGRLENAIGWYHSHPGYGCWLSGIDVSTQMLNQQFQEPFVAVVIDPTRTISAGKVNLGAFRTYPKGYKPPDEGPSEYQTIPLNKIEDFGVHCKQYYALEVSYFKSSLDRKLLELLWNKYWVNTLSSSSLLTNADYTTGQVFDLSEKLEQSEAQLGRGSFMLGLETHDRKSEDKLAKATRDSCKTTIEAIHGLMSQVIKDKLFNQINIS

In the assay the target is COP9 signalosome complex subunit 5 (Homo sapiens) (UniProt Q92905). Kind of assay: inhibitors of CSN-mediated cullin deneddylation, primary screen, biochemical, fluorescence polarization, uHTS (AID 651999).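 Also: 0% = enzyme with substrate and 100% = substrate without enzyme.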 Conditions: Purified CSN, SCF-Nedd8-OG deneddylation, at 12.5 µM, hits give high values. In a few lines:
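Test system: purified human Csn5 enzyme expressed in HEK293T cells. Amount: 0.24 nM enzyme. Reagent: SCFSkp2-Nedd8OG substrate at 10 nM final. Schedule: 90 min incubation of compound, enzyme and substrate at room temperature. Detection: fluorescence polarization. Read-out: % inhibition of substrate cleavage by Csn5.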
Background: In fluorescence polarisation assays a small probe gives low polarisation when free and higher when bound to something large.
For `Cc1cccc(N2C(=O)SC(SC(=Nc3ccccc3)Nc3ccccc3)C2=O)c1` (stereo not drawn), the inhibition was -2.12% (inactive).

Regarding `Nc1c(-c2ccc(F)cc2)cnc2ncnn12`, the inhibition was 2.66% (inactive).

For the compound `Cc1ccc(NC(=O)CN(C)S(=O)(=O)c2cnc[nH]2)cc1C`, the inhibition was -2.5% (inactive).

Regarding `C/C(=N\NC(N)=S)c1cccnc1`, the inhibition is -5.1% (inactive).

Consider `Cc1c(CNCCc2ccccc2)c(C(=O)O)c(C)n1-c1ccccc1`, for which the inhibition was -2.52% (inactive).

For `Cc1cc2nc(-c3ccco3)c(Cc3cccc(F)c3)n2c(C)c1Br`, the inhibition is 38.5% (active).

Take `Oc1ccc(N=Cc2c(O)ccc3ccccc23)cc1`: the inhibition is 58.2% (active).

Consider `CCCNC(=O)c1ccc(N2CCC3(CC2)CC(c2cccc(Br)c2)=NO3)c(NC(=O)c2ccco2)c1`, for which the inhibition is -1.32% (inactive).

As for `CCOC(=O)C1(Cc2cccc(OC)c2)CCN(C(C)CC(C)(C)O)CC1` (stereo not drawn), the inhibition was 0.5% (inactive).

Take `COc1ccc(C2OCC3(CO2)SC(=O)NC3=O)cc1OC` (stereo not drawn): the inhibition was -7.79% (inactive).

As for `Cc1cccc(-c2cnc(C(O)c3ccc4ccccc4c3)[nH]2)c1` (stereo not drawn), the inhibition is 39.3% (active).

As for `O=C(CCN1C(=O)c2ccncc2C1=O)Nc1ccc2c(c1)OCCO2`, the inhibition was 5.06% (inactive).

With `Cc1ccc(-c2ccc(CN3C(C)C(=O)N(Cc4cn(CCC5OCCCO5)nn4)CCS3(=O)=O)cc2)cc1` (stereo not drawn), the inhibition is 0.07% (inactive).

In the case of `Cc1cccc(-c2cnc(C(O)c3cc(C)cc(C)c3)[nH]2)c1` (stereo not drawn), the inhibition is -2.61% (inactive).

Consider `Cc1cc(O)c(Sc2ccccc2)c(=O)o1`, for which the inhibition was 0.39% (inactive).

For `COc1ccc(C(C(=O)NC2CCCC2)N(CCCO)C(=O)Cn2nnc(-c3ccc(C)o3)n2)cc1` (stereo not drawn), the inhibition is -1.83% (inactive).

On to `Cc1ccc(OCC(=O)Oc2ccccc2[N+](=O)[O-])cc1`, for which the inhibition was 1.14% (inactive).

Regarding `C=CCSc1nnc(Cn2c(=O)sc3ccccc32)n1C`, the inhibition is 7.9% (inactive).

For `Cc1cc(C(=O)CCC(=O)NNC(=O)c2ccccc2O)c(C)s1`, the inhibition was 36.4% (active).

On to `COc1ccc(NS(=O)(=O)c2ccc(C)c(C(=O)N(C)Cc3ccc(OC)cc3OC)c2)cc1`, for which the inhibition was 157% (active).

Consider `COc1ccc2c(c1)OC(O)(C(F)(F)C(F)F)CC2=O` (stereo not drawn), for which the inhibition is 2.02% (inactive).

`COC(=O)N/N=C/c1c[n+]([O-])c2ccccc2[n+]1[O-]`: the inhibition is -7.07% (inactive).

Take `C=CCC1=C/C(=C\c2c(N)n3nc(CC(=O)N4CCOCC4)sc3nc2=O)C=C(OC)C1=O`: the inhibition is 72.5% (active).

Turning to `O=C(NCCCn1ccnc1)c1cc2c(s1)CCCC2`, the inhibition was 0.16% (inactive).

As to `OC[C@@H]1CN(Cc2cccs2)C[C@H](n2cnc3c(Nc4ccccc4)ncnc32)O1`, the inhibition was 1.6% (inactive).

In the case of `Cc1cc(Br)cn2c(Cc3ccsc3)c(-c3ccc(C#N)cc3)nc12`, the inhibition was 77.2% (active).

On to `NC(=O)c1c(NC(=O)CSc2nnc(-c3ccco3)n2N)sc2c1CCCC2`, for which the inhibition is 10.7% (inactive).

As to `CCN(/N=C/c1ccc(N(C)C)cc1)c1nc2ccccc2[nH]1`, the inhibition is -1.85% (inactive).

Consider `Cn1c(=O)[nH]c2c(c(C(=O)O)nn2C)c1=O`, for which the inhibition is -1.75% (inactive).

As to `COc1ccc(S(=O)(=O)N2CCN(CC(=O)N3c4ccccc4CC3C)CC2)cc1OC` (stereo not drawn), the inhibition was 18.4% (inactive).

For `Cc1cccc(NC(=O)C2CC(=O)OC23CCCC3)c1` (stereo not drawn), the inhibition is -1.93% (inactive).

With `Cc1ccc(CSCC2Nc3ccc(C(=O)N4CCN(c5ccc(F)cc5)CC4)cc3NC2=O)cc1` (stereo not drawn), the inhibition is 25.2% (inactive).

As to `Cc1ccn(CCC(=O)N2c3ccccc3CC2C)n1` (stereo not drawn), the inhibition was 0.86% (inactive).

For `Cn1ccnc1-c1nnn(-c2ccc(F)cc2)n1`, the inhibition is -1.15% (inactive).

Consider `CCCSc1nc2[nH]ncc2c(=O)[nH]1`, for which the inhibition was 0.78% (inactive).

As for `COC(=O)c1cc(NC(=O)CC2C(=O)NCCN2C(=O)c2ccc(F)cc2)cc(C(=O)OC)c1` (stereo not drawn), the inhibition was 0.24% (inactive).

Turning to `Cc1cccc(N(C)C(=O)CN2C(=O)COc3ccc(S(=O)(=O)N4CCCCCC4)cc32)c1`, the inhibition is -4.61% (inactive).

For the compound `CC1O[C@H](OC2C(COC3OC(CO)C(O)[C@H](O)C3O)OC(OC3CC[C@]4(C)C(CC[C@@]5(C)[C@@H]4C=C[C@]46OC[C@@]7(CCC(C)(C)C[C@H]74)C(O)C[C@@]56C)C3(C)C)C(O)C2O)C(O)C(O)C1O` (stereo partly drawn), the inhibition is -2.09% (inactive).

Turning to `C=CCN(c1ccc(Cl)cc1)S(=O)(=O)c1cccc(C(=O)OCC(=O)N(C)C)c1`, the inhibition is -4.63% (inactive).

`CCOc1ccc(-n2c(SCC(=O)Nc3ccc(OC)cc3)nc3sc4c(c3c2=O)CCN(C)C4)cc1`: the inhibition was 102% (active).

`O=C(CC1Oc2ccccc2NC1=O)NCCCN1CCN(Cc2ccccc2)CC1` (stereo not drawn): the inhibition was -8.5% (inactive).

Consider `O=C(CSc1nc2ccccc2c(=O)[nH]1)Nc1nc(-c2ccc(Br)cc2)cs1`, for which the inhibition is 55.8% (active).

For the compound `O=C1Nc2cc(C(=O)N3CCN(c4ccc(F)cc4)CC3)ccc2NC1CSCc1cccc(F)c1` (stereo not drawn), the inhibition was 51.2% (active).

As to `CC(=O)NS(=O)(=O)c1ccc(NC(=O)/C=C/c2ccccc2Cl)cc1`, the inhibition is 4.02% (inactive).

Consider `C#CCOCCOCCOCCNc1nc(N2CCN(C(=O)C(Cc3ccc(O)cc3)n3cc(C(N)CC(C)C)nn3)CC2)nc(N2CCN(C(=O)C(Cc3ccc(O)cc3)n3cc(C(N)C(C)CC)nn3)CC2)n1` (stereo not drawn), for which the inhibition is 0.38% (inactive).

Take `CN1CCNC(=O)C1CC(=O)N1CC=C(c2ccc(F)cc2)CC1` (stereo not drawn): the inhibition was -1.53% (inactive).

With `O=S(=O)(Nc1ccc2ccccc2c1)N1CCCCC1`, the inhibition is -1.67% (inactive).

Regarding `COc1ccccc1N1CCN(C(=O)C(=O)N/N=C/c2ccccc2F)CC1`, the inhibition is -1.85% (inactive).

As for `O=C(CCN1C(=O)/C(=C/c2cccs2)SC1=S)NNC(=O)c1cccc(O)c1`, the inhibition was 51.4% (active).

Take `CCCCCN(C(=O)CCC(=O)OCC(=O)NCc1ccc(OC)cc1)c1c(N)n(CCCC)c(=O)[nH]c1=O`: the inhibition was 4.14% (inactive).

Take `CCCn1c(C)cc(-c2csc(NC(=O)CCc3nc4ccccc4c(=O)[nH]3)n2)c1C`: the inhibition was 5.04% (inactive).

As to `CC1(C)O[C@H]2CC(=O)OCC23[C@H]2CC[C@@]4(C)[C@H](c5ccoc5)OC(=O)[C@H]5O[C@]54[C@]2(C)C(=O)C[C@@H]13` (stereo partly drawn), the inhibition is -1.16% (inactive).

For the compound `Cc1nc(SCC(=O)NC2CCCCC2C)c(C#N)c(C)c1C` (stereo not drawn), the inhibition was 0.75% (inactive).

For `CCC(=O)Nc1ccc2nn(-c3ccc(F)cc3)nc2c1`, the inhibition was -3.58% (inactive).

On to `COc1cccc(C(O)c2ncc(-c3ccc4ccccc4c3)[nH]2)c1` (stereo not drawn), for which the inhibition is -4.1% (inactive).

Regarding `CS(=O)(=O)c1ccc(-c2nnn(CC(=O)Nc3ccc4c(c3)OCCO4)n2)cc1`, the inhibition was 0.36% (inactive).

On to `Cc1ccccc1C(=O)NNC(=O)CN1C(=O)c2ccccc2C1=O`, for which the inhibition was 6.43% (inactive).

For `CCCNC(=O)C(=O)Nc1cc2c3c(c1)CCC(=O)N3CCC2`, the inhibition was -1.23% (inactive).

Take `CC(=O)Nc1cc(-c2ccc(N3CCN(C)CC3)cc2)cn2c(-c3ccc(F)cc3)cnc12`: the inhibition was 9.21% (inactive).

Consider `Cc1cc(N(C)C)cc(C)[n+]1[O-]`, for which the inhibition is -2.98% (inactive).

Consider `O=C(N/N=C/c1ccc(Cl)cc1)c1nc2ccc([N+](=O)[O-])cc2c(=O)[nH]1`, for which the inhibition is 56.7% (active).

Consider `C=CCc1ccc(OCCOc2cccc(/C=N/n3cnnc3)c2)c(OC)c1`, for which the inhibition is 0.99% (inactive).

As to `CCC(C)[C@@H](C(=O)N1CCNCC1)n1cc(CCCCN)nn1` (stereo partly drawn), the inhibition is -2.15% (inactive).

For the compound `Fc1ccc(-n2c(Cc3ccccc3)nnc2SCc2nc(-c3ccc(Cl)cc3)no2)cc1`, the inhibition is 5.36% (inactive).

As for `CC(=O)Nc1ccc(C(=O)NNC(=O)CCCCC(=O)NNC(=O)c2ccc(NC(C)=O)cc2)cc1`, the inhibition was 2.24% (inactive).

On to `COCc1cc(C)nc(Nc2cc(C)ccc2C)c1C#N`, for which the inhibition was 2.37% (inactive).

As to `Cc1ccc(C(=O)O)cc1-c1ccc(/C=C2\SC(=O)N(CC(=O)Nc3ccc4c(c3)OCO4)C2=O)o1`, the inhibition was 102% (active).

On to `C=CC(=O)Nc1ccc(Nc2ccnc(Nc3ccc(N4CCN(C)CC4)cc3)n2)cc1`, for which the inhibition is 103% (active).

Turning to `COc1cc(C=NC2CCCCC2)ccc1O`, the inhibition was 4.95% (inactive).

Turning to `O=C(CCN1C(=O)c2ccccc2C1=O)NNC(=O)c1ccc(Cl)cc1Cl`, the inhibition was -5.29% (inactive).

For `COc1ccc(NC2=CC(=S)NC(C)(C)C2)cc1`, the inhibition is 42.9% (active).

`O=C(CN1CCN(c2ncc(C(F)(F)F)cc2Cl)CC1)Nc1ccc2c(c1)OCO2`: the inhibition was 4.43% (inactive).

Consider `COc1ccc(Cc2nnc(SCC(=O)N(c3ccccc3)C(C)C)n(N)c2=O)cc1`, for which the inhibition is 2.75% (inactive).

In the case of `Cc1cccc(NS(=O)(=O)c2cccc(C(=O)NNC(=O)c3ccccc3O)c2)c1`, the inhibition is -6.82% (inactive).

With `C/C(=N\N=C(N)N)c1ccc(Cl)cc1`, the inhibition is -1.16% (inactive).

On to `CCOC(=O)CN(C)S(=O)(=O)c1ccc(-c2cc(C(=O)OC)sc2C(F)(F)F)cc1`, for which the inhibition is 1.34% (inactive).

For the compound `CC1=CC(=NNS(=O)(=O)c2ccc([N+](=O)[O-])cc2)CC(C)(C)C1`, the inhibition is 8.55% (inactive).

For `O=C(Nc1cc2c3c(c1)C1CCCC1CN3CC1CCCC21)c1ccc([N+](=O)[O-])cc1` (stereo not drawn), the inhibition is -4.37% (inactive).

Consider `COc1ccc(NS(=O)(=O)c2ccc(C)c(C(=O)NCC(c3cccs3)N3CCOCC3)c2)cc1` (stereo not drawn), for which the inhibition is 1.17% (inactive).

Consider `CCN(CC(=O)Nc1ccc2c(c1)OCCO2)Cc1cc(=O)oc2cc(C)c(C)cc12`, for which the inhibition was 4.55% (inactive).

`COC(=O)[C@@]12C[C@@H](CC(=O)NCc3cccc(C(F)(F)F)c3)C(=O)N(Cc3ccco3)C1=CCC(C)(C)C2`: the inhibition was 1.26% (inactive).

On to `CCCC/C(C)=N/NC(=O)NC1CCCCC1`, for which the inhibition was -3.54% (inactive).

In the case of `O=C(COc1ccc2c(C(F)(F)F)cc(=O)oc2c1)Nc1ccc2c(c1)OCCO2`, the inhibition was 187% (active).

On to `O=C(CC[C@H]1O[C@@H](n2ccc(=O)[nH]c2=O)[C@H](O)[C@@H]1O)N[C@H](Cc1ccccc1)C(=O)NCc1ccco1`, for which the inhibition was -1.91% (inactive).

Take `O=C(CC1SC(N2CCOCC2)=NC1=O)Nc1ccccc1F` (stereo not drawn): the inhibition is -4.57% (inactive).

On to `COC(=O)c1c(-c2cccs2)csc1NC(=O)CSc1ncnc2sc(C)c(C)c12`, for which the inhibition was -5.37% (inactive).

Regarding `CCCSc1nc2sc3c(c2c(=O)n1-c1ccc(OC)cc1)CCN(C)C3`, the inhibition was 7.27% (inactive).

As for `Cc1cc(NS(=O)(=O)c2ccc(NC(=O)c3cccc(OC(F)F)c3)cc2)nc(C)n1`, the inhibition was 2.76% (inactive).

For the compound `O=c1ccc(-c2ccc(S(=O)(=O)Nc3ccccc3)o2)n[nH]1`, the inhibition is 6.31% (inactive).

On to `CC/C(Cc1ccccc1)=N/NC(=O)CCn1nnc2ccccc21`, for which the inhibition is 1.26% (inactive).

As for `COc1ccc(C)cc1NC(=O)c1cc(-c2ccccc2)nc2c1cnn2C(C)C`, the inhibition is -2.82% (inactive).

In the case of `CC[n+]1cc(C)ccc1/C=C/c1ccc(N(C)C)cc1`, the inhibition is 35.4% (active).

Turning to `COc1ccc(Nc2cc(Sc3ccc(OC)cc3)ncn2)cc1`, the inhibition was -0.7% (inactive).

Consider `CCc1ccc(CNC(=O)CCc2nc(-c3cccs3)no2)cc1`, for which the inhibition was 90.8% (active).

`COc1cc(/C=C(\C#N)c2nc3c(s2)CC(C)CC3)ccc1O` (stereo not drawn): the inhibition was 82% (active).

Consider `Cc1nonc1OCCn1nnnc1N`, for which the inhibition was -0.98% (inactive).

With `CCOC(=O)c1cc(NC(=O)c2ccc(Cl)cc2)c(=O)oc1-c1ccccc1`, the inhibition was -2.25% (inactive).

For the compound `Nc1nnc2c(C(F)(F)F)nc3ccccc3n12`, the inhibition is 0.57% (inactive).

As a reminder, the inhibition is the drop in the measured response relative to a control, in per cent.

These data come from PubChem BioAssay AID651999 (Sanford-Burnham Center for Chemical Genomics, 2013).
